Results as given in ChEMBL document CHEMBL4138188, “Eurycomalactone Inhibits Expression of Endothelial Adhesion Molecules at a Post-Transcriptional Level” (J Nat Prod, 2017).
Active and inactive are the calls of the source.

Key:
[1] = species: Homo sapiens; assay: Inhibition of NF-kappaB in HUVECtert assessed as reduction in TNFalpha-induced VCAM-1 mRNA expression level at 10 uM pretreated for 30 mins followed by TNFalpha stimulation measured after 4 hrs by qRT-PCR analysis
Method in brief: (§1)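 HUVECtert (immortalised HUVEC, used to passage 15), 0.5 × 10^6 cells grown 48 h on gelatin-coated dishes. Preincubated 30 min with compound or 0.1% DMSO vehicle, then TNFα 10 ng/mL for 2 h (E-selectin) or 4 h (VCAM-1, ICAM-1). After RNA isolation and cDNA synthesis, mRNA was quantified by qRT-PCR using the 2−ΔΔCt method. Means ± SD, n = 3.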

[2] = species: Homo sapiens; assay: Inhibition of NF-kappaB in HUVECtert assessed as reduction in TNFalpha-induced ICAM-1 mRNA expression level at 10 uM pretreated for 30 mins followed by TNFalpha stimulation measured after 4 hrs by qRT-PCR analysis; method in brief: as §1
[3] = species: Homo sapiens; assay: Inhibition of NF-kappaB in HUVECtert assessed as reduction in TNFalpha-induced E-selectin mRNA expression level at 10 uM pretreated for 30 mins followed by TNFalpha stimulation measured after 2 hrs by qRT-PCR analysis; method in brief: as §1
[4] = Inhibition of NF-kappaB in HUVECtert assessed as reduction in TNFalpha-induced VCAM-1 expression level pretreated for 30 mins followed by TNFalpha stimulation measured after 18 hrs by flow cytometry; design: species or system Homo sapiens
Method in brief: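 FITC-antibody surface staining, flow cytometry; expression relative to TNFα-stimulated control. Parthenolide 10 μM as positive control; means ± SD, n = 3, one-way ANOVA/Dunnett versus vehicle.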

[5] = species: Homo sapiens; assay: Inhibition of de novo protein synthesis in HUVECtert at 1 to 35 uM after 30 mins by Click-iT OPP/Alexa fluor 488 picolyl azide reagent based confocal fluorescence microscopy; assay type: functional
Method in brief: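 Cells on gelatin coverslips (24 h) exposed 30 min to agent (2 or 5 μM; cycloheximide 1, 3.5, 35 μM) or 0.1% DMSO, then 20 μM OPP for 30 min; formaldehyde fixation, Triton permeabilisation, Alexa 488 picolyl azide click reaction 30 min, nuclear counterstain; confocal imaging at 10×, constant gain and exposure.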

[6] = species: Homo sapiens; assay: Reduction in cyclin A level in HUVECtert at 1 uM after 8 hrs by Western blot analysis; assay type: functional
[7] = species: Homo sapiens; assay: Inhibition of de novo protein synthesis in HUVECtert at 1 to 35 uM after 30 mins by Click-iT OPP/Alexa fluor 488 picolyl azide reagent based flow cytometry; assay type: functional
Method in brief: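 HUVECtert (1 × 10^6 cells in tubes) exposed 30 min to agent (2 or 5 μM; cycloheximide 1−35 μM) or vehicle, then 20 μM OPP 30 min; fixed, permeabilised, Alexa 488 click-labelled in Tris buffer pH 7.4; FL-1 flow cytometry relative to control; n = 3, one-way ANOVA/Dunnett.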

[8] = species: Homo sapiens; assay: Inhibition of NF-kappaB in HUVECtert assessed as reduction in TNFalpha-induced ICAM-1 mRNA expression level at 35 uM pretreated for 30 mins followed by TNFalpha stimulation measured after 4 hrs by qRT-PCR analysis
[9] = species: Homo sapiens; assay: Inhibition of NF-kappaB in HUVECtert assessed as reduction in TNFalpha-induced VCAM-1 mRNA expression level at 35 uM pretreated for 30 mins followed by TNFalpha stimulation measured after 4 hrs by qRT-PCR analysis
[10] = species: Homo sapiens; assay: Reduction in cyclin D1 level in HUVECtert at 1 uM by Western blot analysis; assay type: functional; conditions: TDE = time-dependent effect
Method in brief: (§2)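 HUVECtert treated with 1 μM cycloheximide, 2 μM agent, vehicle, or left untreated for a time course; cyclin D1 or survivin by Western blot, actin loading control; means ± SD of three blots, one-way ANOVA/Dunnett versus untreated.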

[11] = species: Homo sapiens; assay: Inhibition of NF-kappaB in HUVECtert assessed as reduction in cyclin D1 mRNA expression level at 1 uM measured up to 240 mins by qRT-PCR analysis
Method in brief: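 HUVECtert incubated without TNFα with 2 μM agent, 1 μM cycloheximide or 0.1% DMSO for 0.5−4 h; cyclin D1 mRNA by qRT-PCR, 2−ΔΔCt analysis.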

[12] = species: Homo sapiens; assay: Reduction in survivin level in HUVECtert at 1 uM by Western blot analysis; assay type: functional; conditions: TDE = time-dependent effect; method in brief: as §2
[13] = species: Homo sapiens; assay: Inhibition of NF-kappaB in HUVECtert assessed as reduction in TNFalpha-induced E-selectin mRNA expression level at 35 uM pretreated for 30 mins followed by TNFalpha stimulation measured after 2 hrs by qRT-PCR analysis
[14] = species: Homo sapiens; assay: Reduction in p53 level in HUVECtert at 1 uM after 8 hrs by Western blot analysis; assay type: functional

C=C1C(=O)O[C@@H]2C3O[C@]3(C)CC/C=C(\C)CC[C@@H]12 (some centres undefined)
active: inhibition [1] | inhibition [2] | inhibition [3]

C[C@@H]1C[C@@H]([C@H](O)CC2CC(=O)NC(=O)C2)C(=O)[C@@H](C)C1 [CYCLOHEXIMIDE]
active: inhibition [5] | inhibition [7] | inhibition [9] | Activity [10] Tde | Activity [12] Tde
300 nM: IC50 [4]
inactive: Activity [6] | inhibition [8] | inhibition [11] | inhibition [13] | Activity [14]
